# rCAG RNA binder: binders of r(CAG) RNA repeats, primary screen, biochemical, fluorescence; AID 651821, 2012; 370,000 tested, 1.3% active; inhibition, % at 3 µM; r(CAG) RNA repeat, TO-PRO-1 dye displacement fluorescence;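 active means inhibition above the plate cutoff, the mean of all test compounds on that plate plus 3 SD, cut at about 35% in these data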;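 further: 0% = DMSO alone and 100% = 100 µM mitoxantrone as full dye displacement; higher means more dye released from RNA so lower well fluorescence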
# PG9 binder: binders of HIV-1 gp120 antibody PG9, primary screen, biochemical, TR-FRET; TR-FRET gp120-PG9 antibody binding; inhibition, % at 6.7 µM; 360,000 tested, 0.43% active; AID 624416, 2012; in the data active means inhibition above about 8.5%
# NR1D1 modulator: modulators of Rev-erb alpha DNA binding, primary screen, biochemical, FITC-DNA, fluorescence polarization, uHTS | Rev-erbα–FITC-DNA binding, 90 min | 370,000 tested, 0.79% active | Nuclear receptor subfamily 1 group D member 1 (Homo sapiens), P20393 | activity, % at 10 µM;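 active means activity above about 14%, limit read from the data; passing the limit was not always enough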;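 further: 0% = DMSO wells with 35 nM protein and 100% = DMSO wells with 750 nM protein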
# Target sequence (P20393 whole entry, looked up): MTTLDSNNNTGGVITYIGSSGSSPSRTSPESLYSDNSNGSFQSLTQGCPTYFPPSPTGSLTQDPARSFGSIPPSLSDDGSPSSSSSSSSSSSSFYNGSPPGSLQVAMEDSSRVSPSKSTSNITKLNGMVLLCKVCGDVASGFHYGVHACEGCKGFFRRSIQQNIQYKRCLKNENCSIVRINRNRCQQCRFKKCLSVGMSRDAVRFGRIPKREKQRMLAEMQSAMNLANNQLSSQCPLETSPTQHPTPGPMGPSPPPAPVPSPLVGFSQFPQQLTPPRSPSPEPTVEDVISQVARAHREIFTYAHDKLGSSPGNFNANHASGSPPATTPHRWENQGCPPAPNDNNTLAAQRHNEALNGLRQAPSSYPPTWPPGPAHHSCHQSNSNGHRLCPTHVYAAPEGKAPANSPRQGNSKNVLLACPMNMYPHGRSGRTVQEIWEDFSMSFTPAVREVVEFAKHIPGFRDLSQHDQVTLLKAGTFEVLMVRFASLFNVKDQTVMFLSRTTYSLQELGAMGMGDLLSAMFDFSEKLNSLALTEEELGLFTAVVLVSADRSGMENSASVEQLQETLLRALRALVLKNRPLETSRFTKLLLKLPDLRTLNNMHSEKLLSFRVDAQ
# NR2E3 ag-1: inhibitors of NR2E3-RetCOR corepressor binding, primary screen, NR2E3 agonist project, biochemical, TR-FRET, GST-NR2E3, biotin-RetCOR | Photoreceptor-specific nuclear receptor (Homo sapiens), Q9Y5X4 | 1536-well | inhibition of corepressor binding, % at 4.78 µM | 320,000 tested, 0.12% active;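 active means percent inhibition above the cutoff of mean plus 3 SD of all tested compounds, set per screening campaign, cut at about 20% in these data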;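 further: 0% = DMSO wells and 100% = biotin wells as full block of FRET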
#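 Test system – NR2E3–RetCOR corepressor complex · Quantity – NR2E3 fusion 1.35 nM · Buffer or medium – Tris pH 7.5 · Incubation – Compound–protein incubation for 5 h at 4 °C · Technique – TR-FRET, Eu(K)-anti-GST donor, streptavidin-D2 acceptor, ex 340, em 617/671 nm · Evaluation – percent inhibition of 671/617 nm emission ratio versus biotin and DMSO controls · Plate – 1536-well format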
# NR2E3 ag-2: NR2E3 agonists in two-hybrid cells, primary screen, cell-based, luminescence, CHO-S, Gal4-NCOR/VP16-NR2E3; Photoreceptor-specific nuclear receptor (Homo sapiens), Q9Y5X4; luciferase; inhibition of corepressor binding, % at 3.98 µM; 360,000 tested, 0.35% active;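 active means inhibition above the mean of all tested compounds plus 3 SD, cut at about 70% in these data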;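 further: 0% = DMSO with NR2E3 transfected cells and 100% = cells lacking NR2E3 construct; higher means lower luciferase signal from less NR2E3 corepressor binding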
# NR1D1 mod conf: modulators of Rev-erb alpha DNA binding, confirmation, biochemical, FITC-DNA, fluorescence polarization, single point; shares compounds with NR1D1 modulator; 90 min; activation, % at 25 µM; 3,000 tested, 61% active;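 active means activation at or above a set limit, or at least 3 SD above the negative control mean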;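 further: 0% = 35 nM protein with DMSO and 100% = 750 nM protein high control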
# RORg counter: modulation of RORgamma DNA binding, dose response, counter-screen for Rev-erb alpha modulator project, biochemical, fluorescence polarization, FITC-DNA; purified RORgamma protein-FITC-DNA binding; IC50, µM; 910 tested, 8% active; shares compounds with NR1D1 modulator;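 active means Compounds whose fitted half-maximal concentration for disrupting protein-DNA binding is below 10 micromolar; the record names Rev-erb in its text, so the target is in doubt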
# * hit, by the source's call; i = inactive; . = no result shown. An excerpt weighted towards active compounds, which were near 2.6% of everything screened.
SMILES,rCAG RNA binder,PG9 binder,NR1D1 modulator,NR2E3 ag-1,NR2E3 ag-2,NR1D1 mod conf,RORg counter
COc1ccccc1-c1nc(SCC(=O)N(C)c2ccccc2)c2c(=O)n(C)c(=O)n(C)c2n1,-0.5,-0.1,81.5*,4.4,2.1,46.1*,>40
CN(C)c1ccc(-c2ccnc3c2CC(C)(C(=O)Nc2ccc(F)c(Cl)c2)O3)cc1 (stereo not given),5.6,0.5,-2.6,.,-45.7,.,.
O=C1NC[C@@H](Cc2cccc3ccccc23)N(CCc2cccc(F)c2)C1=O,5.8,1.0,0.7,.,5.3,.,.
CN(C)Cc1c(C(C)(C)O)[nH]c2cc(C(F)(F)F)ccc12,1.2,-0.5,-4.1,.,.,.,.
COc1cc(/C=C/c2noc(-c3ccccc3O)n2)cc(OC)c1OC,0.3,-0.2,51.0*,-0.1,-23.9,24.6*,.
CCOc1cc(N(CC)CC)ccc1/C=C(/C#N)c1nc2ccccc2[nH]1,-11.1,-2.4,72.5*,0.4,7.1,58.4*,>40
CCOC(=O)c1cccc(N/C=C/C(=O)c2ccc(OC)c(OC)c2)c1,10.6,0.1,-5.9,3.7,-192.3,.,.
COc1cc(/C=C(\C#N)c2nc3ccccc3[nH]2)cc(OC)c1O,-39.2,-21.7,31.4*,-1.8,-54.8,45.6*,>40
COc1ccc(C2C(C#N)=C(C)NC3=C2C(=O)c2ccccc23)cc1 (stereo not given),-0.8,-0.7,81.2*,2.6,-12.3,53.6*,>40
Cc1nc(NC(=O)c2ccc(-c3cc4ccccc4oc3=O)cc2)ccc1Br,1.4,1.4,35.6*,-5.5,5.4,-7.5,.
C=CCn1c(SCCN2C(=O)c3ccccc3C2=O)nc2scc(-c3ccc(F)cc3)c2c1=O,1.4,1.2,21.1*,.,-27.5,14.2,.
O=C(N[C@@H](Cc1c[nH]c2ccccc12)C(=O)O)C1CCN(S(=O)(=O)c2cccs2)CC1,11.7,2.5,-3.2,1.5,-5.1,.,.
COC(=O)c1ccc2nc(C3CCCCC3)c(Cc3ccccc3C(F)(F)F)n2c1,1.8,-2.6,18.5*,.,-1.9,12.3*,.
Cc1cc(NS(=O)(=O)c2ccc(NC(=O)CCCOc3ccccc3)cc2)no1,19.6,0.9,3.3,0.3,-18.7,.,.
CCNc1c2c3c(cccc3n(C)c1=O)C(=O)c1ccccc1-2,.,.,.,0.6,.,.,.
O=C(NN1C(=O)/C(=C/c2cc([N+](=O)[O-])ccc2O)SC1=S)c1ccccc1O,.,.,.,4.1,.,.,.
c1ccc(-n2ncc3c(NCc4ccc5c(c4)OCO5)ncnc32)cc1,2.2,1.5,1.1,-1.4,-31.9,.,.
Cc1cc(C)cc(N2CC(O)=C(c3nc4ccccc4c(=O)[nH]3)C2=N)c1,2.1,5.6,21.1*,-25.2,-33.5,33.1*,>40
COC(=O)/C(C#N)=C/c1c(N2CCN(c3ccc(OC)cc3)CC2)nc2c(C)cccn2c1=O,-1.5,-1.4,32.9*,-3.5,-8.0,0.8,.
CCN1C(=O)c2cccc3c(Cl)ccc(c23)C1=O,2.8,0.6,41.0*,3.2,3.0,29.8*,.
COc1cc2c(cc1NC(=O)CN1CCN(S(=O)(=O)c3ccc(C)cc3)CC1)oc1ccccc12,0.5,-0.8,26.6*,4.9,11.6,18.6*,.
COc1ccccc1-c1ccc2c(c1)C(C)(Cc1cccc(F)c1)C(=O)N2 (stereo not given),2.0,-1.2,63.5*,.,5.0,88.0*,>40
N#Cc1ccc(Oc2ccc(-c3cnc4ccccc4n3)cc2)cc1C#N,0.7,-0.3,50.9*,-3.5,-29.3,30.1*,.
COc1ccc(C(=O)c2c[nH]c(C(=O)NCc3cccs3)c2)cc1,-1.4,-0.1,42.6*,-0.4,-23.5,62.9*,>40
O=C(Nc1cccnc1)c1ccc(CSc2ccc(Cl)cc2)o1,4.5,0.9,2.4,.,.,.,.
SMILES,rCAG RNA binder,PG9 binder,NR1D1 modulator,NR2E3 ag-1,NR2E3 ag-2,NR1D1 mod conf,RORg counter
COC(=O)c1cc(S(=O)(=O)Nc2cc(OC)cc(OC)c2)cn1C,2.3,-0.5,6.1,1.5,14.1,.,.
Cc1cc(N2CCN(C(=O)OC(C)(C)C)C[C@H]2C)ccc1Br,1.9,-0.8,14.8*,.,.,3.6,.
CC(=O)C1=C(C)N(Cc2ccc(Cl)cc2)C(=S)NC1c1cccc(Br)c1 (stereo not given),3.9,1.2,-1.0,.,.,.,.
CC(Oc1ccc(Cl)cc1Cl)c1nc(-c2ccc(NC(=O)c3cccnc3)cc2)no1 (stereo not given),-1.4,-2.8,-1.5,0.0,14.8,.,.
Cc1cccc(NC(=O)C2=C(O)c3ccccc3N(C)S2(=O)=O)c1,2.1,1.6,-0.3,1.9,-25.3,.,.
Nc1ccc2c3c(cccc13)C(=O)N(c1ccccc1)C2=O,i,-4.7,91.7*,.,-50.4,80.1*,>40
CCOC(=O)N1CCN(C(C(=O)NC2CCCC2)c2ccco2)CC1 (stereo not given),0.7,-0.4,-0.7,.,.,.,.
CC(C)(C)NC(=O)C(c1ccc(C(F)(F)F)cc1)n1c(=O)c(-c2ccco2)nc2ccccc21 (stereo not given),27.0,-1.4,-5.0,.,.,.,.
COc1cc(-c2cc(-c3ccc(N)cc3)[nH]c(=O)c2C#N)cc(OC)c1OC,1.9,-0.8,25.0*,2.4,-5.7,15.1,.
CCCCS(=O)(=O)N1CCCc2nc(CC)c(CC)cc21,-1.2,1.1,-4.6,.,.,.,.
CCOC(=O)C(=CNc1nc2ccc(C(=O)OCC)cc2s1)C(=O)OCC,-0.3,1.3,34.5*,5.1,-9.6,19.4*,.
Cc1ccc(C2CC(c3cccs3)=NN2C(=O)CSc2nc(=O)n3cc(C)ccc3n2)cc1 (stereo not given),5.1,-0.1,26.7*,-2.3,-39.3,18.3*,.
c1ccc2c(C3OCC4(CCCCC4)CO3)cccc2c1,1.0,1.0,-1.6,.,-68.5,.,.
S=C(NCCc1ccccc1)NCCc1ccccc1,-1.3,-1.3,6.3,-0.2,-86.0,.,.
Cc1ccc(C)c(OCCC(=O)NCCc2ccc(Cl)cc2)c1,-10.2,3.9,22.7*,-0.1,6.0,26.6*,.
CC(=O)Nc1ccc(Nc2c3c4c(cccc4n(C)c2=O)C(=O)c2ccccc2-3)cc1,-97.3,-6.8,33.4*,3.3,12.0,31.3*,>40

# Compound activity as filed in PubChem.
